C8 TRAIL sens: viability loss with TRAIL in NB7+C8 cells, primary screen, TRAIL sensitizer project, cell-based, ATPlite luminescence. inhibition (viability loss, TRAIL sensitization), % at 10 µM. 360,000 tested, 1% active. AID 624354, 2012;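 active means compounds causing at least 50% loss of cell viability in the single-dose screen, relative to plate controls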
PPC-1+TRAIL kill: compounds killing PPC-1 cancer cells with TRAIL present, primary screen, TRAIL potentiator project, ATPLite luminescence, uHTS; cell killing (% activity), % at 4 µM or 5 µM; 220,000 tested, 0.41% active; PPC-1 cells + TRAIL, ATPLite viability luminescence; AID 1443, 2008;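 active means cell killing above 50% in the first pass at 4 µM, then a duplicate retest at 5 µM averaging 50% or more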
FLuc act counter: FLuc activators, initial screening, artefact control for FLuc-dependent activation tests, biochemical, ATPlite luminescence; 200,000 tested, under 10 active; activation factor at 10 µM; ATPlite luciferase biochemical, 10 min; 0 = ATP-free wells, 1 = DMSO control;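 active means luciferase activation factor, scaled between plate controls, of at least 2 with compound at 10 µM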
Target sequence (P08659 whole entry, looked up): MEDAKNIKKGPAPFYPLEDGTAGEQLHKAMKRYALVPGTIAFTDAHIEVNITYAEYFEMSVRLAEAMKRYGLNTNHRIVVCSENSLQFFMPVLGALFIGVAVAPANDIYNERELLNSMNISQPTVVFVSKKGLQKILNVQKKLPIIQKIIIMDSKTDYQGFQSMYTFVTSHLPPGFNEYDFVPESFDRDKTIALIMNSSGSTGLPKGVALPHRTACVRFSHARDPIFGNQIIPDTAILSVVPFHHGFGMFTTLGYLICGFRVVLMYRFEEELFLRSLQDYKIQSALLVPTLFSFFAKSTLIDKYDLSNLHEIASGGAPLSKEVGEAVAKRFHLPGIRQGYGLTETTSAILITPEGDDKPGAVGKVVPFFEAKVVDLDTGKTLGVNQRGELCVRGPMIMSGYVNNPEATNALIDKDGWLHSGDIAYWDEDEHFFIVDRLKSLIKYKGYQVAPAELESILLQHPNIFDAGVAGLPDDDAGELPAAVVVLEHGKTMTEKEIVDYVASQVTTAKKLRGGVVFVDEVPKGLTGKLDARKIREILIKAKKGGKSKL
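assay system = Luciferase/luciferin detection reagent, cell-free biochemical luciferase assay | also added = ATP substrate | times = 10 min post-reagent at room temperature | measured by = luminescence from luciferase reaction | measure = luciferase activation, seen as luminescence increase over controls | benchmarks = low control with PBS replacing ATP, high control enzyme plus ATP without compound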
FLuc inhib CS: firefly luciferase enzyme inhibitors, primary screen, artefact control for luciferase-based inhibitor screens, biochemical, luminescence, ATPLite. 10 min. inhibition, % at 10 µM. 200,000 tested, 1.5% active. Luciferin 4-monooxygenase (Photinus pyralis), P08659;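 active means inhibition above about 50% when tested at 10 µM, limit read from the data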
Hits are given with their value. Only some compounds are listed: those with a hit (about 1.5% of all), similar ones and a draw of the others.

For COC(=O)c1sc(NC(=S)NC(=O)c2ccccc2C)nc1C the results were C8 TRAIL sens 51, PPC-1+TRAIL kill inactive, FLuc act counter inactive and FLuc inhib CS inactive.
Screening O=C(NCc1ccco1)c1ccc(COc2ccc(Cl)cc2)cc1 returned C8 TRAIL sens inactive, PPC-1+TRAIL kill inactive, FLuc act counter inactive and FLuc inhib CS inactive.
O=C(N/N=C/c1ccc(N2CCOCC2)cc1)c1cccs1 was read as C8 TRAIL sens inactive, PPC-1+TRAIL kill inactive, FLuc act counter inactive and FLuc inhib CS 52.3.
Screening CN=c1scc(-c2ccc([N+](=O)[O-])cc2)n1/N=C/c1ccco1 returned C8 TRAIL sens inactive, PPC-1+TRAIL kill inactive, FLuc act counter inactive and FLuc inhib CS inactive.
Screening O=C(Nc1ccc(Oc2c(F)c(F)c(F)c(F)c2F)cc1)OC1CCN2Cc3ccccc3N=C12 (centres undefined) returned C8 TRAIL sens 69.2 and PPC-1+TRAIL kill inactive.
For Fc1ccccc1-c1nc(-c2ccc(Cl)cc2)no1 the results were C8 TRAIL sens inactive.
`Fc1ccc(-c2onc3ccc(C4OCCO4)cc23)cc1` gave C8 TRAIL sens inactive, PPC-1+TRAIL kill inactive, FLuc act counter inactive and FLuc inhib CS inactive.
O=C(N/N=C1\CCc2ccccc21)c1ccccc1Cl was read as C8 TRAIL sens inactive, PPC-1+TRAIL kill inactive, FLuc act counter inactive and FLuc inhib CS inactive.
Screening O=Cc1ccc(N2CCCC2)c([N+](=O)[O-])c1 returned C8 TRAIL sens inactive, PPC-1+TRAIL kill inactive, FLuc act counter inactive and FLuc inhib CS inactive.
`COc1ccc(-n2nc(C(=O)NCC(=O)N3CCN(c4ccccn4)CC3)c3ccccc3c2=O)cc1` gave C8 TRAIL sens inactive, PPC-1+TRAIL kill inactive, FLuc act counter inactive and FLuc inhib CS 68.
`O=C1N=C(N2CCOCC2)S/C1=C1\C(=O)N(Cc2ccccc2)c2ccc(Br)cc21` gave PPC-1+TRAIL kill inactive, FLuc act counter inactive and FLuc inhib CS inactive.
For O=C(Nc1ccc2ccccc2c1)c1cccc2ccccc12 the results were C8 TRAIL sens inactive.
`Cc1cc(N2CCCCC2)n2ncc(-c3ccccc3)c2n1` gave C8 TRAIL sens 48, PPC-1+TRAIL kill inactive, FLuc act counter inactive and FLuc inhib CS 67.
CC(=O)c1ccc(NC(=S)N2CCCC(CO)C2)cc1 (centres undefined) was read as C8 TRAIL sens inactive, PPC-1+TRAIL kill inactive, FLuc act counter inactive and FLuc inhib CS 52.
Screening CC1=C(C(=O)N(C)C)CC(CC(=O)NCCN2CCOCC2)C(=O)N1CCCN1CCCC1=O (centres undefined) returned C8 TRAIL sens 54.8.
For COc1cccc(N2C(N)=NC(N)=NC2(C)C)c1 the results were C8 TRAIL sens 85, PPC-1+TRAIL kill inactive, FLuc act counter inactive and FLuc inhib CS inactive.
For CC(NCC(=O)Nc1ccccc1C(=O)NC1CC1)c1ccc(S(C)(=O)=O)cc1 (centres undefined) the results were C8 TRAIL sens inactive.
`CCOC(=O)c1c(C)n(C)c2ccc(OC)c(NC(=O)CN3CCN(Cc4ccccc4)CC3)c12` gave C8 TRAIL sens inactive, PPC-1+TRAIL kill inactive, FLuc act counter inactive and FLuc inhib CS inactive.
Screening CC(C)CC(N)c1csc(NC(=O)c2cc(C(C)(C)C)nn2Cc2ccccc2)n1 (centres undefined) returned C8 TRAIL sens 84.4.
COc1ccc(C(=O)O/N=C(/C)c2cccs2)cc1 was read as C8 TRAIL sens inactive, PPC-1+TRAIL kill inactive, FLuc act counter inactive and FLuc inhib CS 96.
`CC(C)(C)c1ccc(C(=O)Nc2cccc([N+](=O)[O-])c2)cc1` gave C8 TRAIL sens 55, PPC-1+TRAIL kill inactive, FLuc act counter inactive and FLuc inhib CS 72.
Cc1c(OC(C(=O)O)c2ccccc2)ccc2c1oc(=O)c1ccccc12 (centres undefined) was read as C8 TRAIL sens inactive.
CCOC(=O)N1C2CCC(C2)N1C(=O)OCC was read as C8 TRAIL sens inactive.
O=S(=O)(c1ccc(Cl)s1)N1CCN(C/C=C/c2ccccc2)CC1 was read as C8 TRAIL sens inactive, PPC-1+TRAIL kill inactive, FLuc act counter inactive and FLuc inhib CS inactive.
`N/C(=N\OC(=O)C(c1ccccc1)c1ccccc1)c1ccccn1` gave C8 TRAIL sens inactive, PPC-1+TRAIL kill inactive, FLuc act counter inactive and FLuc inhib CS inactive.
`CCOC(=O)c1cnc2cc(-c3ccc(Cl)cc3)nn2c1N` gave C8 TRAIL sens inactive, PPC-1+TRAIL kill inactive, FLuc act counter inactive and FLuc inhib CS inactive.
Screening OCC1OC(n2cnc3c(SCc4ccccc4)ncnc32)C(O)C1O (centres undefined) returned C8 TRAIL sens 55.
Screening Cc1ccnc(NC(=O)CCC(=O)N(CC(=O)NCc2ccc(F)cc2)Cc2ccccc2)c1 returned C8 TRAIL sens inactive.
Screening CN=c1scc(-c2ccccc2F)n1/N=C/c1ccc[nH]1 returned C8 TRAIL sens 88, PPC-1+TRAIL kill inactive, FLuc act counter inactive and FLuc inhib CS 97.
For CC(C)(C)c1ccc(C(=O)Nc2ccc(Cl)cc2)cc1 the results were C8 TRAIL sens inactive, PPC-1+TRAIL kill inactive, FLuc act counter inactive and FLuc inhib CS inactive.
Cc1cccc(/C(N)=N/OC(=O)c2cccc3ccccc23)c1 was read as C8 TRAIL sens 92.4.
Screening COc1ccc2sc(N(CCCN(C)C)C(=O)c3ccc(S(=O)(=O)N4CCCC4)cc3)nc2c1 returned C8 TRAIL sens inactive.
Screening CC(=O)Nc1ccc(S(=O)(=O)Nc2ccc3c(c2)OCCO3)cc1 returned C8 TRAIL sens inactive, PPC-1+TRAIL kill inactive, FLuc act counter inactive and FLuc inhib CS inactive.
For CC(NC(=O)CCC(=O)NCc1ccc(F)cc1)c1ccccc1 (centres undefined) the results were C8 TRAIL sens inactive.
`Oc1ccc(-c2csc(Nc3ncccn3)n2)cc1` gave C8 TRAIL sens inactive, PPC-1+TRAIL kill inactive, FLuc act counter inactive and FLuc inhib CS 56.
For Cc1ccccc1NC(=O)c1c(C)[nH]c(=S)c(C#N)c1-c1ccco1 the results were C8 TRAIL sens inactive, PPC-1+TRAIL kill 60, FLuc act counter inactive and FLuc inhib CS inactive.
O=Nc1ccc(NOC(=O)c2ccccc2)cc1 was read as C8 TRAIL sens inactive, PPC-1+TRAIL kill inactive, FLuc act counter inactive and FLuc inhib CS 90.
Screening Cc1cc(C(=O)CSc2nn(-c3ccccc3)c(=S)s2)c(C)n1Cc1ccco1 returned C8 TRAIL sens inactive, PPC-1+TRAIL kill inactive, FLuc act counter inactive and FLuc inhib CS inactive.
Screening Cc1nc2cc(NC(=O)c3ccco3)ccc2n1C returned C8 TRAIL sens 51.
Cc1cccc(/C=N/NC(=O)c2ccc(Br)cc2)c1 was read as C8 TRAIL sens inactive, PPC-1+TRAIL kill inactive, FLuc act counter inactive and FLuc inhib CS 53.7.
Screening CN(Cc1cnc2nc(N)nc(N)c2n1)c1ccc(C(=O)NC(CCC(=O)O)C(=O)O)cc1 (centres undefined) returned C8 TRAIL sens 81.

Screening data as filed in PubChem BioAssay.
